Assay results gathered from unrelated publications.
Medium: plasma

COc1ccc(-c2coc3cc(O)cc(O)c3c2=O)cc1  half-life (rat; intravenous; 2 mg/kg): 0.19 h
CCCCC(=O)Nc1ccc(-c2ccc3ncn(CCC)c(=O)c3c2)cn1  half-life (male rat; intravenous; 2.5 mg/kg): 0.582 h
CC(C)(N)COCC(=O)N1CCC[C@H](C(=O)NCc2nc(-c3ccc(C(F)(F)F)cc3)cs2)C1  half-life (male Sprague-Dawley rat; intravenous; 1 mg/kg): 7.2 h
[2H]C([2H])([2H])NC(=O)c1cc(Oc2ccc(NC(=O)Nc3ccc(Cl)c(C(F)(F)F)c3)cc2)ccn1  half-life (rat; oral; 40 mg/kg; single dose): 23.2 h
C[C@H]1Oc2cc(cnc2N)-c2c(nn(C)c2C#N)CN(C)C(=O)c2ccc(F)cc21  half-life (male Sprague-Dawley rat; oral; 50 mg/kg; single dose): 17.6 h
[2H]c1cc(C)c(NC(=O)c2cnc(Nc3cc(N4CCC(O)CC4)nc(C)n3)s2)c(Cl)c1  half-life (male Sprague-Dawley rat; intravenous; 1 mg/kg): 1.9 h
CNS(=O)(=O)c1ccc(Nc2ncc3cc(Cl)c(=O)n(C4CCCC4)c3n2)c(C)c1  half-life (rat; intravenous; 2 mg/kg): 1.2 h
COc1cc(-c2cc(C(C)=O)n3ccccc23)c(OC)cc1Cn1ccnc1  half-life (male Sprague-Dawley rat; intravenous; 5 mg/kg): 0.75 h
Cc1cc(S(=O)(=O)NC2CC(N3CCN(CC4CCN(c5cccc6c5n(C)c(=O)n6C5CCC(=O)NC5=O)CC4)C4(CC4)C3)C2)ccc1Nc1ncc(C(F)(F)F)c(N2CCC[C@](C)(O)C2)n1 (some centres unmarked)  half-life (rat; intravenous; 2 mg/kg): 3.5 h
C1=C/COCc2cc(ccc2OCCN2CCCC2)Nc2nccc(n2)-c2cccc(c2)COC/1  half-life (male Sprague-Dawley rat; oral; 36 mg/kg): 12.1 h
C[C@@]12C[C@@]3(O)O[C@@H](O1)[C@]1(COC(=O)c4ccccc4)[C@H]3C[C@@]12O[C@@H]1O[C@H](CO)[C@@H](O)[C@H](O)[C@H]1O  half-life (male Sprague-Dawley rat; oral; 80 mg/kg): 11.4 h
Cc1cc(S(=O)(=O)NC2CC(N3CCN(CC4CCN(c5ccc6c(c5F)n(C)c(=O)n6C5CCC(=O)NC5=O)CC4)CC3)C2)ccc1Nc1ncc(C(F)(F)F)c(N2CCCC(C)(O)C2)n1 (centres unmarked)  half-life (rat; intravenous; 2 mg/kg): 7.2 h
COCC(=O)N1CCC[C@H](C(=O)NCc2nc(-c3ccccc3)cs2)C1  half-life (male Sprague-Dawley rat; oral; 3 mg/kg): 3.9 h
Cn1c(=O)c2[nH]cnc2n(C)c1=O  half-life (male Sprague-Dawley rat; intravenous; 11.25 mg/kg): 4.81 h
CNC(=O)c1cc(Oc2ccc(NC(=O)Nc3ccc(Cl)c(C(F)(F)F)c3)cc2)ccn1  half-life (male Sprague-Dawley rat; oral; 100 mg/kg; single dose): 13.8 h
COc1nc(-c2cccc(-c3ccccc3)c2C)ccc1CNCCNC(=O)CCCCCCCCCCC(=O)N1CCN(CCNC(=O)c2cc3c(=O)n4cccc(C)c4nc3n(CCc3cccs3)c2=N)CC1  half-life (male Sprague-Dawley rat; intravenous; 2 mg/kg): 5.8 h
CCN(CC)Cc1ccc2cc(COC(=O)Nc3ccc(C(=O)NO)cc3)ccc2c1  half-life (male Sprague-Dawley rat; oral; 10 mg/kg): 19.7 h
CONC(=O)c1cccc2c1cc(C)n2-c1nc2c(c(NCc3ccccc3)n1)CCCN2  half-life (male Sprague-Dawley rat; intravenous; 1 mg/kg; single dose): 3.13 h
CCOCC(=O)N1CCC[C@H](C(=O)NCc2nc(-c3ccc(C#N)nc3)cs2)C1  half-life (male Sprague-Dawley rat; oral; 3 mg/kg): 1.6 h
C[C@H]1CN(c2ccc(C3CCC(=O)NC3=O)cc2F)CCN1CC12CCC(NS(=O)(=O)c3ccc(Nc4ncc(C(F)(F)F)c(N5CCC[C@](C)(O)C5)n4)c(F)c3)(CC1)CO2 (some centres unmarked)  half-life (rat; intravenous; 2 mg/kg): 3.4 h
CCOCC(=O)N1CCC[C@H](C(=O)NCc2nc(-c3ccc(C)nc3)cs2)C1  half-life (male Sprague-Dawley rat; oral; 3 mg/kg): 1.9 h
C[C@]1(O)CCCN(c2nc(Nc3ccc(S(=O)(=O)N[C@@H]4CCN(CC5CCN(c6ccc(C7CCC(=O)NC7=O)cc6F)CC5)C[C@H]4F)cc3F)ncc2C(F)(F)F)C1 (some centres unmarked)  half-life (rat; intravenous; 2 mg/kg): 5.1 h
COc1cc(C2C3=C(COC3=O)N(CCO)c3cc4c(cc32)CCC4)cc(OC)c1OC (centres unmarked)  half-life (female Sprague-Dawley rat; intraperitoneal; 50 mg/kg): 8.61 h
C[C@H]1CN(CC2CCN(c3ccc(C4CCC(=O)NC4=O)cc3F)CC2)CC[C@H]1NS(=O)(=O)c1ccc(Nc2ncc(C(F)(F)F)c(N3CCC[C@](C)(O)C3)n2)c(F)c1 (some centres unmarked)  half-life (rat; intravenous; 2 mg/kg): 4.6 h
CC[C@@H]([C@H](C)O)n1ncn(-c2ccc(N3CCN(c4ccc(OC[C@@H]5CO[C@@](Cn6cncn6)(c6ccc(F)cc6F)C5)cc4)CC3)cc2)c1=O  half-life (Sprague-Dawley rat; oral; 40 mg/kg): 15.7 h
Cc1nc(Nc2ncc(C(=O)Nc3c(C)cccc3Cl)s2)cc(N2CC[C@H](N)C2)n1  half-life (male Sprague-Dawley rat; intravenous; 1 mg/kg): 3.8 h
CCCCCCCCCC(=O)N[C@@H](Cc1c[nH]c2ccccc12)C(=O)N[C@H](CC(N)=O)C(=O)N[C@@H](CC(=O)O)C(=O)N[C@@H]1C(=O)NCC(=O)N[C@@H](CCCN)C(=O)N[C@@H](CC(=O)O)C(=O)N[C@H](C)C(=O)N[C@@H](CC(=O)O)C(=O)NCC(=O)N[C@H](CO)C(=O)N[C@@H]([C@H](C)CC(=O)O)C(=O)N[C@@H](CC(=O)c2ccccc2N)C(=O)O[C@@H]1C  half-life (male Wistar rat; subcutaneous; 125 mg/kg; single dose): 2.6 h
CCONC(=O)N1CCC[C@H](C(=O)NCc2nc(-c3ccc(C#N)cc3)cs2)C1  half-life (male Sprague-Dawley rat; intravenous; 1 mg/kg): 2.2 h
Cc1cc(S(=O)(=O)NC2CC(N3CCN(CC4CCN(c5ccc(NC6CCC(=O)NC6=O)cc5C)CC4)CC3)C2)ccc1Nc1ncc(C(F)(F)F)c(N2CCC[C@](C)(O)C2)n1 (some centres unmarked)  half-life (rat; intravenous; 2 mg/kg): 5.3 h
COCC(=O)N1CCC[C@H](C(=O)NCc2nc(-c3ccc(C#N)cc3)cs2)C1  half-life (male Sprague-Dawley rat; oral; 3 mg/kg): 2.4 h
Cc1cc(S(=O)(=O)NC2CC(N3CCN(CC4CCN(c5cccc6c5n(C)c(=O)n6C5CCC(=O)NC5=O)CC4)CC3)C2)ccc1Nc1ncc(C(F)(F)F)c(N2CCC[C@](C)(O)C2)n1 (some centres unmarked)  half-life (rat; intravenous; 2 mg/kg): 5.1 h
O=C1CCC(N2Cc3cc(C4CCN(Cc5ccccc5)CC4)ccc3C2=O)C(=O)N1 (centres unmarked)  half-life (male Sprague-Dawley rat; oral; 3 mg/kg): 1.31 h
